# OX1R antag-1 – blocks the human orexin 1 receptor. CHO/OX1R cells, Fluo-8 calcium fluorescence, orexin A. inhibition, % at 5 µM. 0.43% of 330,000 active;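 active = inhibition above its plate's threshold, mean inhibition of all tested compounds on the plate plus 3 SD, cut at about 37% in these data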;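 also: 0% = orexin A challenge wells and 100% = SB-334867-A antagonist wells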
# Target sequence (O43613 whole entry, looked up): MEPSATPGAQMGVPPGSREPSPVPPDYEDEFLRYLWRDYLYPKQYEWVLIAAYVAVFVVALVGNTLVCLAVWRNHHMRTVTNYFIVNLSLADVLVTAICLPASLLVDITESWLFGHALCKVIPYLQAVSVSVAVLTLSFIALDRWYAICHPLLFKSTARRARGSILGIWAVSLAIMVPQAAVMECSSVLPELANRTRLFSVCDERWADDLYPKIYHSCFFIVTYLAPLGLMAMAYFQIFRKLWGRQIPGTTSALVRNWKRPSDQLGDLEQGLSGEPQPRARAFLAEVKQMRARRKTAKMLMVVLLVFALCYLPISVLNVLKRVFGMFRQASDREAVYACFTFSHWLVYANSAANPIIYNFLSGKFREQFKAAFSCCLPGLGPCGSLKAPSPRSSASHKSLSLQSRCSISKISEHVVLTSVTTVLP
# OX1R antag-2 – OX1R (human) antagonism; O43613; OX1R-expressing cells, FRET antagonist read-out; inhibition, % at 6.6 µM; 1.8% of 330,000 active; in the data active = inhibition mostly above about 38%, no sharp cut-off; inactive = mostly below about 40%;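 also: 0% = agonist challenge alone and 100% = reference antagonist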
# PGE2 EP2 inh – inhibitors of human EP2 prostaglandin E2 receptor; C6 glioma cells expressing human EP2, cAMP TR-FRET; cells stimulated with saturating PGE2; inhibition, % at 25 µM; 0.52% of 260,000 active;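 active = percent inhibition above 40 after rounding to a whole number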;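 also: rat C6 glioma host cells with rolipram phosphodiesterase inhibitor present; the protocol text gives 20 µM as final concentration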
# CHO parental Ca – signal in parental CHO cells, OX1R antagonist counter-screen. parental CHO-K1, ATP-induced calcium, Fluo-8 fluorescence. inhibition, % at 5.6 µM. 0.63% of 330,000 active. AID 463079;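 active = inhibition above that plate's mean sample inhibition plus 3 SD, cut at about 26% in these data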;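 also: 0% = ATP-challenged DMSO wells and 100% = DMSO wells without ATP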
#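 Test system: parental CHO cells; detection: calcium-sensitive Fluo-8 fluorescence; evaluation: percent inhibition of calcium signal; also added: ATP as calcium-mobilizing challenge; repeats: one well per compound; control set: ATP-challenged DMSO wells low, unchallenged DMSO wells high; compound: single nominal dose of 5.6 µM per compound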
# GPR7 antag – human neuropeptides B/W receptor 1 antagonism. P48145. GPR7-expressing cells, fluorescence antagonist assay. inhibition, % at 4.4 µM. 1.1% of 290,000 active. AID 1861; in the data active = inhibition above about 16%, passing the limit was not always enough;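 also: cells stimulated with the agonist NPW; 0% = agonist with vehicle and 100% = vehicle without agonist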
# Target sequence (P48145 whole entry, looked up): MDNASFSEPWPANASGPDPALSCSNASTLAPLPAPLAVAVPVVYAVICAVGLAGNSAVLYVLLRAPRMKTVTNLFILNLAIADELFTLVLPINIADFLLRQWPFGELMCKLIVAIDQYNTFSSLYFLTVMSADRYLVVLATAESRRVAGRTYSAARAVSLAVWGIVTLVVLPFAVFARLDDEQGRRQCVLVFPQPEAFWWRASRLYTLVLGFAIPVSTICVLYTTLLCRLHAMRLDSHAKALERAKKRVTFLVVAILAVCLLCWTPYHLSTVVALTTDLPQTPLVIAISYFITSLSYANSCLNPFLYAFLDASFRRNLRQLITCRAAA
# EP2 mod – EP2 receptor (human) modulation; induction, % at 25 µM; EP2-expressing cells, cAMP HTRF FRET, PGE2 co-stimulation; AID 940; 0.83% of 260,000 active;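 active = compounds whose cAMP rise, as percent of the full-agonist control response, exceeds 60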;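 also: rat C6 glioma line stably carrying human EP2 under a CMV promoter; the protocol text gives 20 µM as final concentration; 100% = response of wells given 1 µM PGE2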
# OX1R Ca confirm – confirmation of human orexin 1 receptor antagonists; inhibition, % at 5 µM; shares compounds with OX1R antag-1; CHO/OX1R cells, orexin A calcium Fluo-8 fluorescence; 38% of 1,100 active; in the data active = inhibition above about 29%;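 also: 0% = agonist challenge alone and 100% = reference antagonist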
# CHO Ca triplic – counter-screen for OX1R antagonists: effect in parental CHO cells. shares compounds with OX1R antag-1. parental CHO-K1, ATP-induced calcium, Fluo-8 fluorescence. inhibition, % at 5.6 µM. 9.3% of 1,100 active. AID 492965;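 active = inhibition above a per-plate limit, the mean inhibition of that plate's test compounds plus 3 SD, cut at about 25% in these data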;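 also: 0% = ATP challenge with DMSO and 100% = DMSO without ATP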
# OX1R HTRF conf – confirmation of human orexin 1 receptor antagonists, HTRF format; OX1R-expressing cells, HTRF antagonist assay; 49% of 1,800 active; shares compounds with OX1R antag-2; inhibition, % at 6.6 µM; AID 492964; in the data active = inhibition above about 55%;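 also: CHO cells expressing OX1R stimulated with orexin A at about EC80; 0% = agonist challenge alone and 100% = reference antagonist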
# CHO-K1 HTRF cnt – counter-screen: parental CHO-K1 HTRF response. shares compounds with OX1R antag-2. parental CHO-K1 cells, HTRF counterscreen. inhibition, % at 6.6 µM. 48% of 1,800 active. AID 493232; in the data active = inhibition above about 17%;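 also: 0% = agonist challenge with vehicle and 100% = vehicle alone without agonist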
# * = called active by the depositor; . = no result shown. This is a sample that favours compounds with a hit; in the whole collection about 3.7% have one here.
SMILES,OX1R antag-1,OX1R antag-2,PGE2 EP2 inh,CHO parental Ca,GPR7 antag,EP2 mod,OX1R Ca confirm,CHO Ca triplic,OX1R HTRF conf,CHO-K1 HTRF cnt
CSc1nc(S(=O)(=O)c2ccc(C)cc2)c(Cl)s1,-19.9,5.5,1.4,-6.3,11.2,-2.7,.,.,.,.
C=CCn1cc(/C=C/c2cc[n+](C)cc2)c2ccccc21,8.0,86.6*,.,-0.1,-16.1,.,.,.,32.9,32.9*
COc1ccc2[nH]cc(/C=C/C(=O)c3ccccc3)c2c1,34.3,59.2*,28.6,-27.5,-2.1,-27.3,16.9,-3.9,40.9,9.7
O=C(Nc1nccs1)c1ccc(-c2ccc(F)c(Cl)c2)o1,47.3*,97.4*,.,-16.8,-20.6,.,18.6,-15.3,71.8*,12.8
CCCNC(=O)c1cc(-c2ccc3c(c2)OCO3)on1,-18.3,13.1,.,-6.1,13.8,.,.,.,.,.
CN1CCN(S(=O)(=O)c2ccc(C(=O)Nc3ccccc3)cc2)CC1,0.6,-1.5,6.7,-5.9,-1.0,-10.5,.,.,.,.
O=C(CNS(=O)(=O)c1ccccc1)NCc1cccnc1,-7.3,2.3,3.8,1.3,-7.0,28.6,.,.,.,.
CCSC1=C(C#N)C(c2ccccc2Cl)C(C(=O)c2cccs2)C(O)(C(F)(F)F)N1 (stereo unspecified),94.5*,95.2*,14.1,-6.5,-4.0,1.4,77.2*,-12.7,89.0*,-0.3
O=Nc1ccc(O)c2ncccc12,0.3,105.0*,16.2,-7.2,-10.8,-54.5,.,.,44.6,39.0*
CN(C1CCCCC1)S(=O)(=O)c1ccc(NC(=O)Cn2nc(-c3ccc(F)cc3)ccc2=O)cc1,-14.6,37.1,11.4,-12.3,-0.2,-44.4,.,.,.,.
Clc1cccc(Nc2nc(-c3ccncc3)cs2)c1,19.1,79.9*,11.1,6.2,-16.6,-45.3,.,.,33.0,11.3
Cn1c2ccccc2c2cc(/C=N/NC(=O)c3ccccc3F)ccc21,31.8,102.4*,.,-17.0,0.5,.,23.0,-8.6,94.4*,8.3
CC(C)[C@H]1CN(Cc2ccccc2F)CCN1C(=O)c1cnccn1,.,.,.,.,.,-39.2,.,.,.,.
Cc1cc(=O)oc2cc(OCC(=O)N3CC[C@@]4(O)CCCC[C@H]4C3)ccc12,-15.7,24.2,.,-2.1,-0.3,.,.,.,.,.
CCN(CC)c1ccc(NC(=O)Cn2c(C(C)NC(=O)c3ccccc3)nc3ccccc32)cc1 (stereo unspecified),53.7*,92.7*,13.5,-0.6,2.6,10.6,61.5*,-13.2,88.2*,3.0
Nc1nnc(-c2cccc([N+](=O)[O-])c2)s1,-4.2,111.2*,6.4,-5.5,-6.0,12.4,.,.,34.8,40.2*
Cc1ccc([C@@H]2CC=C(C(=O)O)[C@H](c3cccc(F)c3)N2S(=O)(=O)c2ccccc2C)cc1,50.4*,71.1*,.,-14.1,.,.,25.9,-3.3,85.6*,3.5
Cc1cccc(NC(=O)NNC(=O)c2cc(-c3ccccc3Cl)nc3ccccc23)c1,44.1*,82.8*,18.5,-18.5,-13.2,-5.7,37.9*,6.2,91.8*,4.0
COC(=O)c1sc(NC(=O)c2cc3c(s2)CCCC3)nc1C,58.0*,89.3*,7.1,-20.3,10.9,15.6,26.6,-17.4,98.4*,-0.9
C=CCSC1=C(C#N)C(c2ccccc2Cl)C(C(=O)c2cccs2)C(O)(C(F)(F)F)N1 (stereo unspecified),41.8*,103.6*,20.3,-20.9,-3.4,-60.4,79.0*,-12.8,88.7*,7.5
CCc1cccc2c(C(=O)COC(=O)c3ccccc3)c[nH]c12,-5.4,16.8,-0.7,-10.4,-2.9,-8.7,.,.,.,.
Cc1cc(=O)oc2c(CN(C)Cc3ccccc3)c(O)ccc12,-22.0,8.2,.,-9.3,-7.3,22.2,.,.,.,.
COc1cc(/C=C/C(=O)OCC(=O)NCc2ccco2)ccc1OC(F)F,-2.4,17.4,.,-0.1,-7.0,.,.,.,.,.
COc1ccc(C2CC(=O)c3c([nH]c(C(=O)OC(C)C)c3C)C2)cc1OC (stereo unspecified),-15.7,22.9,4.7,-4.6,6.5,-26.1,.,.,.,.
CCc1cc[n+](-c2nc([O-])sc2C=O)cc1,-9.6,149.1*,9.5,-10.4,4.2,2.2,.,.,46.8,62.2*
SMILES,OX1R antag-1,OX1R antag-2,PGE2 EP2 inh,CHO parental Ca,GPR7 antag,EP2 mod,OX1R Ca confirm,CHO Ca triplic,OX1R HTRF conf,CHO-K1 HTRF cnt
Cc1nc2cc(N3CCC(C)CC3)c(NC(=O)C3CC3)cc2c(=O)n1Cc1ccccc1,.,.,12.2,.,.,34.0,.,.,.,.
Cc1ccc(S(=O)(=O)N2[C@@H](c3cccc(Cl)c3)C(C(=O)O)=CC[C@H]2c2ccc(C(C)C)cc2)cc1,36.4,69.9*,.,10.1,.,.,24.4,0.0,76.8*,7.4
Fc1cccc2sc(Nc3nc4c(F)cccc4s3)nc12,6.4,31.3,15.4,3.4,-1.4,-1.1,.,.,.,.
CCOC(=O)c1sc(NC(=O)Nc2ccccc2Cl)cc1C,0.3,78.2*,8.3,-6.4,-12.3,-27.0,.,.,52.8,8.1
Cc1cc(C(=O)CN2C(=O)NC3(CCCc4sccc43)C2=O)c(C)n1-c1ccccc1 (stereo unspecified),38.3*,85.2*,5.5,-10.0,-7.2,30.2,34.8*,-10.3,79.8*,-3.2
CCCN(CC(=O)Nc1ccccc1OC)C(=O)CSc1ccc(Br)cc1C,53.7*,57.8*,.,-23.6,.,.,21.9,-10.9,72.8*,4.0
O=C(CSc1ccc(-c2ccccc2)nn1)c1cccs1,49.8*,101.5*,1.4,-7.4,-4.7,-27.8,99.3*,-3.9,89.9*,-3.8
CCn1c2ccccc2c2cc(N=C3SC(CC(=O)Nc4ccccc4OC)C(=O)N3CCOC)ccc21 (stereo unspecified),57.9*,77.2*,3.0,-3.6,-4.7,-51.5,52.2*,-12.6,82.6*,1.9
Cc1ccc(C(=O)NCCN2CCOCC2)cc1Cl,-7.3,5.5,6.4,-13.4,-12.5,10.7,.,.,.,.
CCOC(=O)CC(=O)NNC(=O)c1c(O)c2ccccc2n(C)c1=O,.,.,5.9,.,.,-9.0,.,.,.,.
C=CCNC(=O)C1CCN(c2c([N+](=O)[O-])cc(C(F)(F)F)cc2[N+](=O)[O-])CC1,-8.5,-0.9,10.2,1.4,0.3,-2.8,.,.,.,.
O=C(C1CCCN(S(=O)(=O)c2cccc3nsnc23)C1)N1CCc2ccccc21 (stereo unspecified),26.7,102.6*,.,4.5,-12.1,2.1,-7.2,-12.6,24.6,10.0
O=C(COc1ccc2nsnc2c1)N1CCC(COc2ccccn2)CC1,.,.,15.3,.,.,0.7,.,.,.,.
